Data as given in ChEMBL document CHEMBL1759837, “Studies on chemical modification and biology of a natural product, gambogic acid (III): determination of the essential pharmacophore for biological activity” (Eur J Med Chem, 2011).
Calls of active or inactive are those of the source. The calls are words filed in the database; no cut-off is given here.

How the values were obtained:
HepG2 [1] = test: Induction of apoptosis in human HepG2 cells assessed as late apoptotic cells at 1 uM after 24 hrs using annexin V-propidium iodide staining by flow cytometry (reference value: 3.4%); format: functional
HepG2 [2] = test: Induction of apoptosis in human HepG2 cells assessed as decrease in pro-caspase-3 expression at 1 uM after 24 hrs by Western blot analysis; format: functional, cell-based
How it was run: (§1)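 HepG2 cells treated 24 h at 1, 2 or 4 µM. Lysed in Tris-Cl pH 6.8 buffer containing SDS, glycerol, β-mercaptoethanol, PMSF and aprotinin; cleared at 12 000 × g, 15 min, 4 °C. Protein measured by BCA. Samples run on 15% SDS-PAGE, transferred to PVDF, probed overnight at 4 °C with primary antibodies against bcl-2, bax and pro-caspase-3, then IRDye 800 secondary 1 h at 37 °C.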

HepG2 [3] = test: Induction of apoptosis in human HepG2 cells assessed as activation of caspase 3 at 1 to 4 uM after 24 hrs by colorimetric assay relative to control; format: functional
How it was run: (§2)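 Kit colorimetric caspase-3 test. HepG2 cells treated at 1, 2 or 4 µM for 24 h at 37 °C, then lysed on ice 20 min and centrifuged. Supernatant containing 200 µg total protein incubated with Ac-DEVD-pNA 4 h at 37 °C; absorbance read at 405 nm. Fold activity = OD treated / OD control; mean ± SD, t-test.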

HepG2 [4] = test: Induction of apoptosis in human HepG2 cells assessed as effect on bax protein expression at 4 uM after 24 hrs by Western blot analysis; format: functional, cell-based; how it was run: as §1
HepG2 [5] = test: Induction of apoptosis in human HepG2 cells assessed as early apoptotic cells at 4 uM after 24 hrs using annexin V-propidium iodide staining by flow cytometry (reference value: 3%); format: functional
SMMC-7721 = test: Antiproliferative activity against human SMMC7721 cells after 24 hrs by MTT assay; format: functional, cell-based; conditions: SMMC-7721, 24 h
How it was run: (§3)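 Cells grown at 37 °C in humidified 5% CO2 with benzylpenicillin and streptomycin. Compounds came from 0.01 mol/L DMSO stocks and were tested at eight two-fold dilutions in triplicate, with medium-only controls, for 24 h. MTT absorbance was read at 570 nm. Survival = A_treatment/A_control × 100. IC50 is the concentration giving 50% viability inhibition, as the mean of two separate experiments.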

HepG2 [6] = test: Induction of apoptosis in human HepG2 cells assessed as viable cells at 1 uM after 24 hrs using annexin V-propidium iodide staining by flow cytometry (reference value: 93.2%); format: functional; conditions: HepG2, 24 h, read-out: Activity
HepG2 [7] = test: Induction of apoptosis in human HepG2 cells assessed as late apoptotic cells at 2 uM after 24 hrs using annexin V-propidium iodide staining by flow cytometry (reference value: 3.4%); format: functional
HepG2 [8] = test: Induction of apoptosis in human HepG2 cells assessed as appearance of apoptotic bodies at 1 to 4 uM after 24 hrs using DAPI staining by fluorescent microscopy; format: functional, cell-based
How it was run: (§4)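 HepG2 cells seeded at 1 × 10⁵ cells/well and treated 24 h at 1, 2 or 4 µM. Living cells first viewed under inverted light microscope (×200). Cells then fixed 20 min in 4% paraformaldehyde, stained 10 min with DAPI (1 mg/ml) and examined by fluorescence microscopy (×400, 340 nm excitation) for nuclear changes and apoptotic bodies.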

HepG2 [9] = test: Induction of apoptosis in human HepG2 cells assessed as late apoptotic cells at 4 uM after 24 hrs using annexin V-propidium iodide staining by flow cytometry (reference value: 3.4%); format: functional
HepG2 [10] = test: Induction of apoptosis in human HepG2 cells assessed as bright condensed chromatin in nuclei at 1 uM after 24 hrs by fluorescence microscopy
HepG2 [11] = test: Antiproliferative activity against human HepG2 cells after 24 hrs by MTT assay; format: functional, cell-based; conditions: HepG2, 24 h
How it was run: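 Tetrazolium MTT viability test; cells exposed to compound 24 h, absorbance read at 570 nm. Survival ratio = A treated / A control × 100%; IC50 is the concentration giving 50% loss of viability. Eight concentrations in two-fold dilutions, triplicate wells, mean of two separate experiments. Compounds dissolved in DMSO (0.01 mol/L stock); control wells received medium only.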

HepG2 [12] = test: Induction of apoptosis in human HepG2 cells assessed as decrease in pro-caspase-3 expression at 4 uM after 24 hrs by Western blot analysis; format: functional, cell-based; how it was run: as §1
HepG2 [13] = test: Cell cycle arrest in human HepG2 cells assessed as accumulation at G2/M phase at 2 uM after 24 hrs using propidium iodide by Flow cytometry; format: functional, cell-based
How it was run: (§5)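 HepG2 cells synchronised by 24 h serum starvation, then treated 24 h at 1, 2 or 4 µM. Cells fixed overnight in 70% ethanol at 4 °C and stained 15 min at 37 °C in the dark with hypotonic PI solution (0.1% sodium citrate, 0.1% Triton X-100, 0.05 mg/ml PI, 0.01 mg/ml RNase). DNA content measured by flow cytometry.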

Mus musculus [14] = test: Toxicity in Kunming mouse xenografted with human HepG2 cells assessed as change in body weight at 12.5 mg/kg, iv administered 24 hrs after tumor implantation one dose per two day for total of four treatment measured after 24 hrs last postdose (reference value: 20.20 +/- 1.99 g); format: organism-based; set-up: dose 12.5 mg/kg, route intravenous; conditions: in vivo
HepG2 [15] = test: Induction of apoptosis in human HepG2 cells assessed as appearance of necrosis at 4 uM after 24 hrs by light microscopy; format: functional, cell-based; how it was run: as §4
HepG2 [16] = test: Cell cycle arrest in human HepG2 cells assessed as accumulation at G2/M phase at 4 uM after 24 hrs using propidium iodide by Flow cytometry; format: functional, cell-based; how it was run: as §5
[17] = system: Heps hepatoma (Mus musculus); test: Antitumor activity against murine Heps hepatoma cells transplanted in Kunming mouse assessed as tumor growth inhibition at 12.5 mg/kg, iv administered 24 hrs after tumor implantation one dose per two day for total of four treatment measured after 24 hrs last postdose relative to control
HepG2 [18] = test: Induction of apoptosis in human HepG2 cells assessed as decrease in bcl-2 expression at 4 uM after 24 hrs by Western blot analysis; format: functional, cell-based; how it was run: as §1
HepG2 [19] = test: Induction of apoptosis in human HepG2 cells assessed as pre-necrotic cells at 1 uM after 24 hrs using annexin V-propidium iodide staining by flow cytometry (reference value: 0.5%); format: functional
HepG2 [20] = test: Induction of apoptosis in human HepG2 cells assessed as cell distortion at 4 uM after 24 hrs using by inverted light microscopy; format: functional, cell-based; how it was run: as §4
HepG2 [21] = test: Induction of apoptosis in human HepG2 cells assessed as decrease in bcl-2 expression at 1 uM after 24 hrs by Western blot analysis; format: functional, cell-based; how it was run: as §1
Mus musculus [22] = test: Toxicity in Kunming mouse xenografted with human HepG2 cells assessed as change in body weight at 25 mg/kg, iv administered 24 hrs after tumor implantation one dose per two day for total of four treatment measured after 24 hrs last postdose (reference value: 20.20 +/- 1.14 g); format: organism-based; set-up: dose 25 mg/kg, route intravenous; conditions: in vivo
BGC-823 = test: Antiproliferative activity against human BGC823 cells after 24 hrs by MTT assay; format: functional, cell-based; conditions: BGC-823, 24 h; how it was run: as §3
HepG2 [23] = test: Induction of apoptosis in human HepG2 cells assessed as nuclear condensation at 1 to 4 uM after 24 hrs using DAPI staining by fluorescent microscopy; format: functional, cell-based; how it was run: as §4
Mus musculus [24] = test: Toxicity in Kunming mouse xenografted with human HepG2 cells assessed as change in body weight at 50 mg/kg, iv administered 24 hrs after tumor implantation one dose per two day for total of four treatment measured after 24 hrs last postdose (reference value: 19.10 +/- 1.29 g); conditions: in vivo
HepG2 [25] = test: Induction of apoptosis in human HepG2 cells assessed as pre-necrotic cells at 4 uM after 24 hrs using annexin V-propidium iodide staining by flow cytometry (reference value: 0.5%); format: functional
HepG2 [26] = test: Induction of apoptosis in human HepG2 cells assessed as large proportion of cell became round in shape at 4 uM after 24 hrs […] by inverted light microscopy; format: functional, cell-based; how it was run: as §4
HepG2 [27] = test: Induction of apoptosis in human HepG2 cells assessed as activation of caspase 3 after 24 hrs by colorimetric assay; format: functional, cell-based; how it was run: as §2
HepG2 [28] = test: Induction of apoptosis in human HepG2 cells assessed as effect on bax protein expression at 2 uM after 24 hrs by Western blot analysis; format: functional, cell-based; how it was run: as §1
HepG2 [29] = test: Induction of apoptosis in human HepG2 cells assessed as pre-necrotic cells at 2 uM after 24 hrs using annexin V-propidium iodide staining by flow cytometry (reference value: 0.5%); format: functional
[30] = system: Heps hepatoma (Mus musculus); test: Antitumor activity against murine Heps hepatoma cells transplanted in Kunming mouse assessed as tumor growth inhibition at 50 mg/kg, iv administered 24 hrs after tumor implantation one dose per two day for total of four treatment measured after 24 hrs last postdose relative to control
HepG2 [31] = test: Induction of apoptosis in human HepG2 cells assessed as viable cells at 4 uM after 24 hrs using annexin V-propidium iodide staining by flow cytometry (reference value: 93.2%); format: functional; conditions: HepG2, 24 h, read-out: Activity
Mus musculus [32] = test: Toxicity in Kunming mouse xenografted with human HepG2 cells assessed as irritation on vein vascular at 12.5 to 50 mg/kg, iv administered 24 hrs after tumor implantation one dose per two day for total of four treatment measured after 24 hrs last postdose; format: organism-based; set-up: dose 12.5-50 mg/kg, route intravenous; conditions: in vivo
HepG2 [33] = test: Induction of apoptosis in human HepG2 cells assessed as early apoptotic cells at 1 uM after 24 hrs using annexin V-propidium iodide staining by flow cytometry (reference value: 3%); format: functional
HepG2 [34] = test: Induction of apoptosis in human HepG2 cells assessed as induction of cell integrity at 1 uM after 24 hrs by light microscopy; format: functional, cell-based; how it was run: as §4
HepG2 [35] = test: Induction of apoptosis in human HepG2 cells assessed as decrease in bcl-2 expression at 2 uM after 24 hrs by Western blot analysis; format: functional, cell-based; how it was run: as §1
HepG2 [36] = test: Induction of apoptosis in human HepG2 cells assessed as early apoptotic cells at 2 uM after 24 hrs using annexin V-propidium iodide staining by flow cytometry (reference value: 3%); format: functional
[37] = system: Heps hepatoma (Mus musculus); test: Antitumor activity against murine Heps hepatoma cells transplanted in Kunming mouse assessed as tumor growth inhibition at 25 mg/kg, iv administered 24 hrs after tumor implantation one dose per two day for total of four treatment measured after 24 hrs last postdose relative to control
HepG2 [38] = test: Induction of apoptosis in human HepG2 cells assessed as effect on bax protein expression at 1 uM after 24 hrs by Western blot analysis; format: functional, cell-based; how it was run: as §1
HepG2 [39] = test: Cell cycle arrest in human HepG2 cells assessed as accumulation at G2/M phase at 1 uM after 24 hrs using propidium iodide by Flow cytometry; format: functional, cell-based; how it was run: as §5
HepG2 [40] = test: Induction of apoptosis in human HepG2 cells assessed as viable cells at 2 uM after 24 hrs using annexin V-propidium iodide staining by flow cytometry (reference value: 93.2%); format: functional; conditions: HepG2, 24 h, read-out: Activity
MCF7 = test: Antiproliferative activity against human MCF7 cells after 24 hrs by MTT assay; format: functional, cell-based; conditions: MCF7, 24 h; how it was run: as §3
[41] = system: Heps hepatoma (Mus musculus); test: Antitumor activity against murine Heps hepatoma cells transplanted in iv dosed Kunming mouse assessed as tumor growth inhibition administered 24 hrs after tumor implantation one dose per two day for total of four treatment measured after 24 hrs last postdose
HepG2 [42] = test: Induction of apoptosis in human HepG2 cells assessed as decrease in pro-caspase-3 expression at 2 uM after 24 hrs by Western blot analysis; format: functional, cell-based; how it was run: as §1
HepG2 [43] = test: Induction of apoptosis in human HepG2 cells assessed as cell membrane blebbing and shrinkage at 4 uM after 24 hrs using by inverted light microscopy; format: functional, cell-based; how it was run: as §4

IC50 (SMMC-7721): 8.06 µM
IC50 (HepG2 [11]): 2.37 µM
IC50 (BGC-823): 3.59 µM
IC50 (MCF7): 9.16 µM
SMILES: CC(C)=CCC12OC(C)(C)C3CC(C=C4C(=O)c5c(O)cccc5OC431)C2=O (stereo unspecified)
Activity (HepG2 [1]): 4.8%
Activity (HepG2 [2]): Active
fold change (FC) (HepG2 [3]): 3
Activity (HepG2 [4]): inactive
Activity (HepG2 [5]): 23.3%
viability at 1 µM (HepG2 [6]): 86.3%
Activity (HepG2 [7]): 8.1%
Activity (HepG2 [8]): Active
Activity (HepG2 [9]): 7.4%
Activity (HepG2 [10]): Active
Activity (HepG2 [12]): Active
Activity (HepG2 [13]): Active
Activity (Mus musculus [14]): 26.3 g
Activity (HepG2 [15]): Active
Activity (HepG2 [16]): Active
inhibition in vivo at 12.5 mg/kg [17]: 14.9%
Activity (HepG2 [18]): Active
Activity (HepG2 [19]): 0.8%
Activity (HepG2 [20]): Active
Activity (HepG2 [21]): Active
Activity (Mus musculus [22]): 29.4 g
Activity (HepG2 [23]): Active
Activity (Mus musculus [24]): 24.7 g
Activity (HepG2 [25]): 1.1%
Activity (HepG2 [26]): Active
Activity (HepG2 [27]): Dose-dependent effect
Activity (HepG2 [28]): inactive
Activity (HepG2 [29]): 1.1%
inhibition in vivo at 50 mg/kg [30]: 49.2%
viability at 4 µM (HepG2 [31]): 68.2%
Activity (Mus musculus [32]): Non-toxic
Activity (HepG2 [33]): 8.1%
Activity (HepG2 [34]): Active
Activity (HepG2 [35]): Active
Activity (HepG2 [36]): 18.9%
inhibition in vivo at 25 mg/kg [37]: 32.3%
Activity (HepG2 [38]): inactive
Activity (HepG2 [39]): Active
viability at 2 µM (HepG2 [40]): 71.9%
inhibition [41]: Dose-dependent effect
Activity (HepG2 [42]): Active
Activity (HepG2 [43]): Active
